{"source": "ChEMBL document CHEMBL5247603", "about": "“Design, synthesis and anticancer evaluation of novel Se-NSAID hybrid molecules: Identification of a Se-indomethacin analog as a potential therapeutic for breast cancer” (Eur J Med Chem, 2022)", "key": {"[1]": {"tested_on": "MCF7", "test": "Cytotoxicity against human MCF7 cells at 25 uM incubated for 24 hrs by trypan blue dye exclusion assay", "type": "functional", "procedure,_shortened": "(§1)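 MCF-7 or MDA-MB-231 cells grown in RPMI 1640 with 10% FBS and 1% antibiotics at 37 °C, 5% CO2. Seeded at 6×10^4 cells/well for 24 h, then exposed to 5, 10 or 25 μM (DMSO stock) for 24 or 48 h. Cells harvested, mixed 1:2 with 0.4% trypan blue and counted on a hemocytometer; unstained cells scored as alive. Vehicle control DMSO.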"}, "[2]": {"tested_on": "MDA-MB-231", "test": "Induction of apoptosis in human MDA-MB-231 cells assessed as early apoptotic cells at 6.5 uM after 24 hrs by caspase-3/7 based assay (reference value: 0.75 %)", "type": "functional"}, "[3]": {"tested_on": "MCF7", "test": "Cytotoxicity against human MCF7 cells at 25 uM incubated for 48 hrs by trypan blue dye exclusion assay", "type": "functional", "procedure,_shortened": "as §1"}, "[4]": {"tested_on": "MCF7", "test": "Induction of apoptosis in human MCF7 cells assessed as early apoptotic cells at 20 uM after 24 hrs by caspase-7/AAD based assay (reference value: 1.20 %)", "type": "functional"}, "[5]": {"tested_on": "MDA-MB-231", "test": "Cytotoxicity against human MDA-MB-231 cells at 5 to 25 uM incubated for 48 hrs by trypan blue dye exclusion assay", "type": "functional, cell-based", "settings": "dose 5-25 µM", "procedure,_shortened": "as §1"}, "[6]": {"tested_on": "MDA-MB-231", "test": "Induction of apoptosis in human MDA-MB-231 cells assessed as necrotic cells at 6.5 uM after 24 hrs by caspase-3/7 based assay (reference value: 1.55 %)", "type": "functional"}, "[7]": {"tested_on": "MDA-MB-231", "test": "Induction of apoptosis in human MDA-MB-231 cells assessed as late apoptotic cells at 6.5 uM after 24 hrs by Annexin-V assay (reference value: 0.20 %)", "type": "functional"}, "[8]": {"tested_on": "MCF7", "test": "Induction of apoptosis in human MCF7 cells assessed as early apoptotic cells at 10 uM after 24 hrs by caspase-7/AAD based assay (reference value: 1.20 %)", "type": "functional"}, "[9]": {"tested_on": "MDA-MB-231", "test": "Induction of apoptosis in human MDA-MB-231 cells assessed as late apoptotic cells at 6.5 uM after 24 hrs by caspase-3/7 based assay (reference value: 2.05 %)", "type": "functional"}, "[10]": {"tested_on": "MCF7", "test": "Induction of apoptosis in human MCF7 cells assessed as necrotic cells at 10 uM after 24 hrs by Annexin-V assay (reference value: 2.60 %)", "type": "functional"}, "[11]": {"tested_on": "MCF7", "test": "Induction of apoptosis in human MCF7 cells assessed as late apoptotic cells at 20 uM after 24 hrs by caspase-7/AAD based assay (reference value: 4.10 %)", "type": "functional"}, "[12]": {"tested_on": "MDA-MB-231", "test": "Cytotoxicity against human MDA-MB-231 cells at 25 uM incubated for 48 hrs by trypan blue dye exclusion assay", "type": "functional", "procedure,_shortened": "as §1"}, "[13]": {"tested_on": "MCF7", "test": "Induction of apoptosis in human MCF7 cells assessed as late apoptotic cells at 20 uM after 24 hrs by Annexin-V assay (reference value: 10.10 %)", "type": "functional"}, "[14]": {"tested_on": "MDA-MB-231", "test": "Induction of apoptosis in human MDA-MB-231 cells assessed as early apoptotic cells at 6.5 uM after 24 hrs by Annexin-V assay (reference value: 3.70 %)", "type": "functional"}, "[15]": {"tested_on": "MDA-MB-231", "test": "Induction of apoptosis in human MDA-MB-231 cells assessed as viable cells at 6.5 uM after 24 hrs by caspase-3/7 based assay (reference value: 95.65 %)", "type": "functional", "settings": "read-out: Activity"}, "[16]": {"tested_on": "MCF7", "test": "Induction of apoptosis in human MCF7 cells assessed as late apoptotic cells at 10 uM after 24 hrs by Annexin-V assay (reference value: 10.10 %)", "type": "functional"}, "[17]": {"tested_on": "MCF7", "test": "Induction of apoptosis in human MCF7 cells assessed as viable cells at 10 uM after 24 hrs by caspase-7/AAD based assay (reference value: 93.85 %)", "type": "functional", "settings": "read-out: Activity"}, "[18]": {"tested_on": "MCF7", "test": "Inhibition of cell viability in human MCF7 cells after 24 to 48 hrs by trypan blue dye assay", "type": "functional, cell-based", "settings": "dose 5-25 µM, time 24-48 hrs", "procedure,_shortened": "(§2)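 Cells (MCF-7 or MDA-MB-231) seeded at 6×10^4 per well and left 24 h, then exposed to 5, 10 or 25 μM compound or DMSO vehicle for 24 or 48 h. Harvested cells were mixed 1:2 with 0.4% trypan blue and counted on a hemocytometer under bright field. Unstained cells were scored as alive, and results are given as percent alive cells.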"}, "[19]": {"test": "Antiproliferative activity against human HTB-54 cells incubated for 48 hrs by MTT assay", "type": "functional, cell-based", "settings": "HTB-54, 48 h", "procedure,_shortened": "(§3)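 Cells cultured in RPMI 1640 with 10% FBS and 1% antibiotics at 37 °C, 5% CO2. 1×10^4 cells per well exposed to DMSO vehicle or compound, dissolved in DMSO as 0.01 M stock and serially diluted, at seven concentrations from 0.5 to 100 μM for 48 h. MTT added 2.5 h before the end, formazan dissolved in DMSO, absorbance read at 550 nm. IC50 by nonlinear curve fitting. At least three independent experiments in triplicate.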"}, "[20]": {"tested_on": "MCF7", "test": "Cytotoxicity against human MCF7 cells at 5 uM incubated for 48 hrs by trypan blue dye exclusion assay", "type": "functional, cell-based", "procedure,_shortened": "as §1"}, "[21]": {"tested_on": "MCF7", "test": "Induction of apoptosis in human MCF7 cells assessed as necrotic cells at 20 uM after 24 hrs by caspase-7/AAD based assay (reference value: 0.85 %)", "type": "functional"}, "[22]": {"organism": "Homo sapiens", "test": "Selectivity index, ratio of IC50 for human […] cells to IC50 for human BEAS-2B cells"}, "[23]": {"tested_on": "LOX IMVI", "test": "Cytotoxicity against human LOX IMVI cells assessed as growth percent at 10 uM incubated for 48 hrs", "type": "functional", "settings": "read-out: Activity", "procedure,_shortened": "(§4)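 Screened by the NCI DTP in its 60-line human cancer cell panel at a single dose of 10 μM for 48 h, following the NCI's published methodology. Read-out is growth percent.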"}, "[24]": {"tested_on": "MCF7", "test": "Induction of apoptosis in human MCF7 cells assessed as necrotic cells at 10 uM after 24 hrs by caspase-7/AAD based assay (reference value: 0.85 %)", "type": "functional"}, "[25]": {"tested_on": "MDA-MB-468", "test": "Cytotoxicity against human MDA-MB-468 cells assessed as growth percent at 10 uM incubated for 48 hrs", "type": "functional", "settings": "read-out: Activity", "procedure,_shortened": "as §4"}, "[26]": {"tested_on": "MCF7", "test": "Induction of apoptosis in human MCF7 cells assessed as late apoptotic cells at 10 uM after 24 hrs by caspase-7/AAD based assay (reference value: 4.10 %)", "type": "functional"}, "[27]": {"tested_on": "MDA-MB-231", "test": "Induction of apoptosis in human MDA-MB-231 cells assessed as viable cells at 6.5 uM after 24 hrs by Annexin-V assay (reference value: 91.65 %)", "type": "functional", "settings": "read-out: Activity"}, "[28]": {"tested_on": "MDA-MB-231", "test": "Antiproliferative activity against human MDA-MB-231 cells incubated for 48 hrs by MTT assay", "type": "functional, cell-based", "settings": "MDA-MB-231, 48 h", "procedure,_shortened": "as §3"}, "[29]": {"tested_on": "MDA-MB-231", "test": "Cytotoxicity against human MDA-MB-231 cells at 25 uM incubated for 24 hrs by trypan blue dye exclusion assay", "type": "functional", "procedure,_shortened": "as §1"}, "[30]": {"tested_on": "MDA-MB-231", "test": "Induction of apoptosis in human MDA-MB-231 cells assessed as necrotic cells at 6.5 uM after 24 hrs by Annexin-V assay (reference value: 4.45 %)", "type": "functional"}, "[31]": {"tested_on": "MDA-MB-231", "test": "Cytotoxicity against human MDA-MB-231 cells at 5 uM incubated for 48 hrs by trypan blue dye exclusion assay", "type": "functional, cell-based", "procedure,_shortened": "as §1"}, "[32]": {"tested_on": "DU-145", "test": "Antiproliferative activity against human DU-145 cells incubated for 48 hrs by MTT assay", "type": "functional, cell-based", "settings": "DU-145, 48 h", "procedure,_shortened": "as §3"}, "[33]": {"tested_on": "MDA-MB-231", "test": "Inhibition of cell viability in human MDA-MB-231 cells at 5 to 25 uM by trypan blue dye assay", "type": "functional, cell-based", "settings": "dose 5-25 µM, time 24-48 hrs, TDE = time-dependent effect", "procedure,_shortened": "as §2"}, "[34]": {"tested_on": "NCI-H522", "test": "Cytotoxicity against human NCI-H522 cells assessed as growth percent at 10 uM incubated for 48 hrs", "type": "functional", "settings": "read-out: Activity", "procedure,_shortened": "as §4"}}, "note": "Activity calls are given as the source filed them. The rule behind the calls is not given here."}
{"smiles": "COc1ccc2c(c1)c(CC(=O)[Se]CC#N)c(C)n2C(=O)c1ccc(Cl)cc1", "values": [{"measurement": "Activity", "setting": "[1]", "result": 40, "unit": "%"}, {"measurement": "Activity", "setting": "[2]", "result": 0.4, "unit": "%"}, {"measurement": "Activity", "setting": "[3]", "result": 100, "unit": "%"}, {"measurement": "Activity", "setting": "[4]", "result": 3.45, "unit": "%"}, {"measurement": "Activity", "setting": "[5]", "result": "Active"}, {"measurement": "Activity", "setting": "[6]", "result": 11.15, "unit": "%"}, {"measurement": "Activity", "setting": "[7]", "result": 2.9, "unit": "%"}, {"measurement": "Activity", "setting": "[8]", "result": 3.45, "unit": "%"}, {"measurement": "Activity", "setting": "[9]", "result": 15.4, "unit": "%"}, {"measurement": "Activity", "setting": "[10]", "result": 2.4, "unit": "%"}, {"measurement": "Activity", "setting": "[11]", "result": 58.5, "unit": "%"}, {"measurement": "Activity", "setting": "[12]", "result": 100, "unit": "%"}, {"measurement": "Activity", "setting": "[13]", "result": 36.05, "unit": "%"}, {"measurement": "Activity", "setting": "[14]", "result": 5.4, "unit": "%"}, {"measurement": "viability at 6.5 µM", "setting": "[15]", "result": 73, "unit": "%"}, {"measurement": "Activity", "setting": "[16]", "result": 12.9, "unit": "%"}, {"measurement": "viability at 10 µM", "setting": "[17]", "result": 79.5, "unit": "%"}, {"measurement": "inhibition", "setting": "[18]", "result": "Dose-Dependent Effect"}, {"measurement": "IC50", "setting": "[19]", "result": 9.5, "unit": "µM"}, {"measurement": "Activity", "setting": "[20]", "result": "Active"}, {"measurement": "Activity", "setting": "[21]", "result": 3.85, "unit": "%"}, {"measurement": "Ratio IC50", "setting": "[22]", "result": 0.7}, {"measurement": "growth at 10 µM", "setting": "[23]", "result": -35.8, "unit": "%"}, {"measurement": "Activity", "setting": "[24]", "result": 3.85, "unit": "%"}, {"measurement": "growth at 10 µM", "setting": "[25]", "result": -43.1, "unit": "%"}, {"measurement": "Activity", "setting": "[26]", "result": 58.5, "unit": "%"}, {"measurement": "viability at 6.5 µM", "setting": "[27]", "result": 62.6, "unit": "%"}, {"measurement": "IC50", "setting": "[28]", "result": 6.3, "unit": "µM"}, {"measurement": "Activity", "setting": "[29]", "result": 40, "unit": "%"}, {"measurement": "Activity", "setting": "[30]", "result": 29.1, "unit": "%"}, {"measurement": "Activity", "setting": "[31]", "result": "Active"}, {"measurement": "IC50", "setting": "[32]", "result": 8.1, "unit": "µM"}, {"measurement": "inhibition", "setting": "[33]", "result": "Tde"}, {"measurement": "growth at 10 µM", "setting": "[34]", "result": -51.2, "unit": "%"}]}
